# Assay results: article PMC4232467 (Nature chemical biology, 2014)
# Columns and labels:
# Experiment in all cases: Susceptibility testing
# Format in all cases: cell-based
# [1] = system: Enterobacter cloacae (AmpC overproducer); settings: read-out: Minimum inhibitory concentrations (MICs; μg/mL) Enterobacter cloacae
# Summary of the method: (§1)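 Broth susceptibility testing of clinical isolates resistant to third-generation cephalosporins, run and read per CLSI guidelines. […] Compounds were dissolved in DMSO and diluted into Mueller Hinton medium, with DMSO kept below 5%. Values are the average of three independent experiments.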
# [2] = system: Citrobacter freundii (AmpC overproducer); settings: read-out: Minimum inhibitory concentrations (MICs; μg/mL) Citrobacter freundii
# Summary of the method: as §1
# [3] = system: Escherichia coli (TEM-3) ESBL producer; settings: read-out: Minimum inhibitory concentrations (MICs; μg/mL) Escherichia coli (TEM-3)
# Summary of the method: as §1
# [4] = system: Escherichia coli (CTX-M-14) ESBL producer; settings: read-out: Minimum inhibitory concentrations (MICs; μg/mL) Escherichia coli (CTX-M-14)
# Summary of the method: as §1
compound,measurement,setting,value
"CO/N=C(\C(=O)N[C@@H]1C(=O)N2C(C(=O)O)=C(COC(C)=O)CS[C@H]12)c1csc(N)n1 [Cefotaxime, cefotaxime]",MIC,[1],64 µg/mL
same,MIC,[2],16 µg/mL
same,MIC,[3],8 µg/mL
same,MIC,[4],256 µg/mL
